# Experimental data reported in publication PMC7064889 (Chembiochem, 2019).
# Experiments:
# Format in all cases: cell-based, human
# [1] = system: M21L cells; experiment: flow cytometry uptake, M21L cells
# Summary of the method: (§1)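 Cells (2×10^6) were incubated with fluorescently labelled cyclic RGD test peptide (30 μM) for 0, 10 or 30 min. They were washed with buffer and analysed by flow cytometry. The negative control received no peptide.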
# [2] = system: M21 cells; experiment: flow cytometry uptake, M21 cells
# Summary of the method: as §1
# [3] = system: M21 cells; experiment: live cell imaging
# Summary of the method: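 Cells were grown overnight on glass-slip chambers and counterstained with LysoTracker Red DND-99. They were then incubated 10 min with fluorescent test peptide: 5 μM for the non-PEGylated peptide, 10 μM for the 5 kDa PEGylated peptide. Washing was careful but thorough. Confocal live-cell microscopy followed, with z-stacking and gain set in the peptide channel.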
# [4] = peptide 30 μM, 0, 10, 30 min, 37 °C, medium without FCS
substance,measurement,setting,value
c(RGDw(pyren‐1‐yl)K(PEG5000)) [peptide 2],"0 min sample versus negative control (no peptide), M21L","[1]; peptide 30 μM, 0 min",largely overlaps with the 0 min samples
same,"flow cytometry fluorescence, M21L",[1]; [4],not for αv deficient M21L cells
same,uptake in M21L cells (flow cytometry and live cell imaging),[1]; αv-deficient M21L cells,no uptake in αv‐deficient M21L cells
same,mode of uptake (conclusion from flow cytometry and live cell imaging),"[2]; M21 versus M21L cells, flow cytometry 30 μM plus imaging",integrin‐mediated endocytosis
same,"0 min sample versus negative control (no peptide), M21","[2]; peptide 30 μM, 0 min",largely overlaps with the 0 min samples
same,"uptake selectivity M21 versus M21L, flow cytometry","[2]; peptide 30 μM, 0, 10, 30 min",uptake of peptide 2 only by M21 cells
same,"flow cytometry fluorescence, M21",[2]; [4],significant fluorescence
same,"colocalization with lysosomes, M21","[3]; LysoTracker Red DND-99, 10 min, 37 °C, peptide 1 5 μM, peptide 2 10 μM",colocalizes largely with lysosomes
same,"localization by z-stacking, M21","[3]; Z-stack, peptide 10 μM, 10 min",presence of peptide inside the cells
